From ChEMBL document CHEMBL3351523 (Bioorg Med Chem, 2014)

Key:
[1] = Cytotoxicity against mock-infected human MT4 cells after 96 hrs by MTT assay; assay type: cell-based
Method in brief: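 Exponentially growing MT-4 cells were seeded at 1 × 10^5 cells/mL in RPMI-1640 with 10% FBS and held at 37 °C, 5% CO2 with serial compound dilutions. Viability was read by MTT after 96 h. CC50 from linear regression against untreated controls.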

[2] = Selectivity index, ratio of CC50 for african green monkey Vero 76 cells to EC50 for Coxsackievirus B5; assay type: toxicity, cell-based; settings: read-out: Ratio CC50/EC50
Method in brief: (§1)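 Mock-infected Vero-76 cells were tested in parallel on the same 24-well plates as the plaque assays (seeding 4 × 10^5 cells/mL, D-MEM with FBS), with serial compound dilutions at 37 °C, 5% CO2. Viability was read after 48–96 h by crystal violet staining. CC50 by linear regression; selectivity index = Vero-76 CC50/EC50 for CVB-5 or RSV.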

[3] = Cytotoxicity against mock-infected african green monkey Vero 76 cells after 48 to 96 hrs by MTT assay; assay type: cell-based; settings: chlorocebus sabaeus, mock-infected Vero 76 cells
Poliovirus 1 = assay: Antiviral activity against Poliovirus type 1 Sabin strain infected in african green monkey Vero 76 cells assessed as reduction in plaque number after 2 days by plaque reduction assay; assay type: functional, organism-based; settings: Enterovirus C, 48 h
[4] = Cytotoxicity against mock-infected BHK21 cells after 48 to 96 hrs by MTT assay; assay type: functional; settings: Mesocricetus auratus, BHK-21
Method in brief: (§2)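 Mock-infected MDBK (6 × 10^5 cells/mL; MEM-E, 10% horse serum, 1 mM pyruvate) or BHK (1 × 10^6 cells/mL; MEM-E, 10% FBS) cells were incubated at 37 °C, 5% CO2 with serial dilutions from 100 µM, 1:5. Viability by MTT after 48–96 h. CC50 from linear regression against untreated controls.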

[5] = tested on: Vesicular stomatitis virus; assay: Antiviral activity against Vesicular stomatitis virus infected in african green monkey Vero 76 cells assessed as reduction in plaque number after 2 days by plaque reduction assay; assay type: functional, organism-based; settings: 48 h
Human alphaherpesvirus 1 = assay: Antiviral activity against HSV1 infected in african green monkey Vero 76 cells assessed as reduction in plaque number after 3 days by plaque reduction assay; assay type: functional, organism-based; settings: Human alphaherpesvirus 1, Vero, 72 h
Coxsackievirus B5 = assay: Antiviral activity against Coxsackievirus B5 infected in african green monkey Vero 76 cells assessed as reduction in plaque number after 3 days by plaque reduction assay; assay type: functional, organism-based; settings: Enterovirus B, 72 h
Vaccinia virus = assay: Antiviral activity against Vaccinia Virus infected in african green monkey Vero 76 cells assessed as reduction in plaque number after 3 days by plaque reduction assay; assay type: functional, organism-based; settings: Orthopoxvirus vaccinia, 72 h
[6] = Cytotoxicity against mock-infected MDBK cells after 48 to 96 hrs by MTT assay; assay type: cell-based, Bos taurus; settings: cattle; method in brief: as §2
[7] = tested on: Bovine viral diarrhea virus 1; assay: Antiviral activity against Bovine viral diarrhea virus infected in MDBK cells assessed as inhibition of virus-induced cytopathogenicity after 3 to 4 days by MTT assay; assay type: functional, organism-based; settings: Bovine viral diarrhea virus isolates and strains
Reovirus sp. = assay: Antiviral activity against Reovirus type-1 infected in BHK21 cells assessed as inhibition of virus-induced cytopathogenicity after 3 to 4 days by MTT assay; assay type: functional, organism-based; settings: BHK-21
Yellow fever virus = assay: Antiviral activity against Yellow fever virus infected in BHK21 cells assessed as inhibition of virus-induced cytopathogenicity after 3 to 4 days by MTT assay; assay type: functional, organism-based; settings: BHK-21
[8] = tested on: Respiratory syncytial virus; assay: Antiviral activity against Respiratory syncytial virus infected in african green monkey Vero 76 cells assessed as reduction in plaque number after 5 days by plaque reduction assay; assay type: functional, organism-based; settings: human respiratory syncytial virus, 120 h
[9] = tested on: Human immunodeficiency virus 1; assay: Antiviral activity against HIV1 infected in human MT4 cells assessed as inhibition of virus-induced cytopathogenicity after 4 days by MTT assay; assay type: functional, organism-based; settings: Human immunodeficiency virus 1, MT4, 96 h
Method in brief: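 MT-4 cells (1 × 10^4/well in RPMI) were infected acutely with HIV-1 IIIB, 100 CCID50 (m.o.i. 0.01), with serial dilutions from 100 µM, 1:5. After 4 days at 37 °C, protection from virus-induced cytopathogenicity was read by MTT. EC50 came from linear regression against untreated controls.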

[10] = Selectivity index, ratio of CC50 for african green monkey Vero 76 cells to EC50 for Respiratory syncytial virus; assay type: toxicity, cell-based; settings: read-out: Ratio CC50/EC50; method in brief: as §1

SMILES	CC50 at 96 h [1]	selectivity ratio [2]	CC50 [3]	EC50 (Poliovirus 1)	CC50 [4]	EC50 [5]	EC50 (Human alphaherpesvirus 1)	EC50 (Coxsackievirus B5)	EC50 (Vaccinia virus)	CC50 [6]	EC50 [7]	EC50 (Reovirus sp.)	EC50 (Yellow fever virus)	EC50 [8]	EC50 [9]	selectivity ratio [10]
FC(F)(F)c1ccc2c(c1)nc(Cc1ccc(Br)cc1)n2C[C@@H]1CCCN2CCCC[C@H]12	13 µM	> 1	> 100 µM	> 100 µM	20 µM	> 100 µM	> 100 µM	> 100 µM	> 100 µM	40 µM	> 100 µM	> 100 µM	> 100 µM	25 µM	> 100 µM	> 4
Clc1ccc(Cc2nc3cc(Cl)c(Cl)cc3n2C[C@@H]2CCCN3CCCC[C@H]23)cc1Cl	9 µM	> 11.1	> 100 µM	> 100 µM	52 µM	> 100 µM	> 100 µM	9 µM	> 100 µM	46 µM	> 100 µM	> 100 µM	> 100 µM	12 µM	> 100 µM	> 8.33
FC(F)(F)c1ccc2c(c1)nc(C(F)(F)F)n2C[C@@H]1CCCN2CCCC[C@H]12	54 µM	8.18	90 µM	> 100 µM	80 µM	> 100 µM	> 100 µM	11 µM	> 100 µM	≥ 100 µM	> 100 µM	> 100 µM	33 µM	22 µM	> 100 µM	4.09
CCCCn1c(Cc2ccc(Cl)c(Cl)c2)nc2cc(C(F)(F)F)ccc21	> 100 µM	> 8.33	> 100 µM	> 100 µM	21 µM	> 100 µM	> 100 µM	12 µM	31 µM	11 µM	> 100 µM	> 100 µM	> 100 µM	9 µM	> 100 µM	> 11.1
FC(F)(F)c1ccc2c(c1)nc(Cc1ccc(Cl)cc1)n2C[C@@H]1CCCN2CCCC[C@H]12	6 µM	> 7.69	> 100 µM	> 100 µM	20 µM	> 100 µM	> 100 µM	13 µM	> 100 µM	54 µM	> 100 µM	> 100 µM	> 100 µM	15 µM	> 100 µM	> 6.67
c1ccc(-n2c(C[C@H]3CCCN4CCCC[C@H]34)nc3ccccc32)cc1	42 µM	> 5.88	> 100 µM	73 µM	29 µM	> 100 µM	> 100 µM	17 µM	> 100 µM	90 µM	44 µM	> 100 µM	> 100 µM	7 µM	> 100 µM	> 14.3
c1ccc(Cn2c(-c3ccccc3)nc3ccccc32)cc1	47 µM		87 µM	> 100 µM	36 µM	> 100 µM	> 100 µM	> 100 µM	> 100 µM	54 µM	> 100 µM	> 100 µM	> 100 µM	25 µM	> 100 µM	3.48
NC(=O)c1ncn([C@@H]2O[C@H](CO)[C@@H](O)[C@H]2O)n1 [RIBAVIRIN]			> 100 µM	> 100 µM	> 100 µM	> 100 µM	> 100 µM	> 100 µM	> 100 µM	> 100 µM	8 µM	> 100 µM	> 100 µM			> 14.3
c1ccc2c(c1)Cn1c(nc3ccccc31)-c1ccccc1-2	44 µM		80 µM	> 100 µM	20 µM	> 100 µM	> 100 µM	> 100 µM	> 100 µM	23 µM	> 100 µM	> 100 µM	> 100 µM	9 µM	> 100 µM	8.89
COc1c(C)c2c(c(O)c1C/C=C(\C)CCC(=O)O)C(=O)OC2 [MYCOPHENOLIC ACID]			20 µM	> 100 µM	> 100 µM		> 100 µM	> 100 µM	2 µM		> 100 µM	> 100 µM	> 100 µM			33.3
COc1ccc(Cc2nc3cc(Cl)c(Cl)cc3[nH]2)cc1	29 µM		> 100 µM	> 100 µM	19 µM	> 100 µM	> 100 µM	> 100 µM	> 100 µM	17 µM	> 100 µM	> 100 µM	> 100 µM	5 µM	> 100 µM	≥ 20
O=c1cnn([C@@H]2O[C@H](CO)[C@@H](O)[C@H]2O)c(=O)[nH]1 [6-AZAURIDINE]			20 µM	> 100 µM	> 100 µM	> 100 µM	> 100 µM	> 100 µM		> 100 µM	> 100 µM	> 100 µM	> 100 µM			16.7
